Assay outcomes (PubChem BioAssay)
Sampled rows, rich in hits. Any-hit rate of the full collection: about 8.9%.
b-catenin transl: beta-catenin nuclear translocation modulation. HeLa beta-catenin nuclear translocation, immunofluorescence imaging. nuclear translocation activity, % at 5 µM. 190,000 compounds, 0.3% hits;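 active = nuclear translocation activity above 50% at 5 µM, with a well cell count of 50 or more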;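 note: per-cell ratio of nuclear to cytoplasmic median beta-catenin stain intensity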
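Technique: fluorescence imaging of beta-catenin antibody stain plus DAPI / Material: human HeLa cell line / Incubation: compound treatment 24 h, 37°C, 5% CO2 / Read-out basis: % activation of per-cell nuclear versus cytoplasmic median beta-catenin signal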
HSV replic up: increases HSV replication in cells; HSV replication augmentation in cells, fold increase; maximum fold increase; 220,000 compounds, 0.005% hits; in the data active = maximum fold increase above about 1.5; tested in PC3 cells
MT stabilize HCS: stabilizes microtubules in HeLa cells; HeLa tubulin immunostaining HCS, 24 h; share of cells brighter than vehicle mean+2SD; % tubulin-high responders, % at 10 µM; 200,000 compounds, 0.83% hits;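 active = plate Z-score above 3 for both tubulin-high and condensed-nucleus cell shares, with cell loss under 80%, at 10 µM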;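 note: anti alpha tubulin signal scored within the nucleus-defined area of each cell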
Dynein transport: blocks dynein driven cargo transport along microtubules. 220,000 compounds, 0.47% hits. z-score, hits read low. AID 1381. 3617.4 mouse cells, GR-EGFP nuclear translocation imaging; test concentration mostly 20 µM; stimulated with dexamethasone, 1 µM; active compounds read low;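 active = plate z-score of nuclear minus cytoplasmic receptor signal below a set negative limit, without overly bright fluorescence or cell loss, cut at about -3.5 in these data, passing the limit was not always enough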;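 note: z-score of nuclear minus cytoplasmic ring GR-EGFP intensity difference per well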
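Buffer or medium: tet-free medium with charcoal-stripped serum / Also added: dexamethasone agonist, 1.0 µM final, for 30 min / Timing: induction 48 h, compound 1 h, agonist 30 min / Measured by: high-content fluorescence imaging after fixation / Read-out: nuclear-to-cytoplasmic GR-EGFP distribution per well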
Lmaj promast: reduces viability of Leishmania major promastigotes | 200,000 compounds, 9% hits | inhibition, % at 10 µM | resazurin fluorescence viability; in the data active = inhibition above about 50%;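 note: promastigotes grown with compound for 44 hours at 28 °C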
Hits are given with their value; n = inactive; x = not tested or not shown.

SMILES | b-catenin transl | HSV replic up | MT stabilize HCS | Dynein transport | Lmaj promast
Cc1ccc(S(=O)(=O)CC(=O)c2ccc([N+](=O)[O-])cc2)cc1 | n | n | x | n | x
O=C(OC1CCCCC1)c1ccc(NC(=O)C2CCCCC2)cc1 | x | n | n | n | 87.2
Cc1ccc(C)n1-c1cccc(S(=O)(=O)N2CCOCC2)c1 | n | n | n | n | n
CCCOP(=O)(OCCC)C(Nc1cccc(C(F)(F)F)c1)c1ccc(C)cc1 (stereo not given) | n | n | n | n | n
CC(C)Sc1sc(C(=O)O)c(-c2ccc(Cl)cc2)c1C#N | n | n | x | n | x
CCN(CC(O)Cn1c2ccccc2c2ccccc21)S(=O)(=O)c1ccc(F)cc1 (stereo not given) | x | n | n | n | n
Cc1cn([C@H]2C[C@H](N=[N+]=[N-])[C@@H](CO)O2)c(=O)[nH]c1=O | n | n | n | n | n
O=Cc1c(SCCO)nc2ccccn2c1=O | n | n | x | n | x
COc1ccnc(Oc2ccccc2)c1C#N | n | n | n | n | n
COC(=O)c1ccc(C2C(C#N)=C(N)Oc3cc(C)n(C)c(=O)c32)cc1 (stereo not given) | n | n | n | n | n
Cc1ccc(CN(Cc2cc3cc4c(cc3[nH]c2=O)OCCO4)Cc2nnnn2Cc2ccco2)cc1 | n | n | n | n | n
CCCCCCn1c(COc2ccccc2F)nnc1SCC(=O)N1c2ccccc2NC(=O)C1(C)C | n | n | n | n | 55
COc1ccc(N(C(=O)c2ccco2)S(=O)(=O)c2cc(Cl)c(Cl)cc2Cl)cc1 | x | n | 33 | n | n
COc1ccccc1N1CCN(CC(O)c2ccc3cc[nH]c3c2)CC1 (stereo not given) | n | n | n | n | 89.2
CC1=CC2=NC(=O)/C(=C\c3cccn3CCOc3cc(C)ccc3C)C(=N)N2O1 | n | n | n | n | 53
COc1ccc(Cl)c(Cn2c(NCCCN(C)C)nc3c2c(=O)n(C)c(=O)n3C)c1 | n | n | n | n | 100
CCOc1ccc(N2C(=O)CC(N3CCN(c4ccc(C(=O)c5ccncc5)cc4)CC3)C2=O)cc1 (stereo not given) | x | n | n | n | 77
O=C(Nc1nc(-c2ccc(F)c(F)c2)cs1)c1cc([N+](=O)[O-])ccc1N1CCOCC1 | n | n | n | n | n
Clc1ccc(-c2nnc(N3CCCC3)nn2)cc1 | n | n | n | n | n
CN1CCN(c2ccc([N+](=O)[O-])cc2C(=O)N2CCOCC2)CC1 | n | x | n | n | n
O=C1NC(NS(=O)(=O)c2ccc(Cl)cc2)(C(F)(F)F)C(=O)N1CCc1ccccc1 (stereo not given) | n | n | x | n | x
CCOc1ccc(NS(=O)(=O)c2cc(NC(=O)CCS(=O)(=O)c3ccc(C)cc3)ccc2OC)cc1 | n | n | n | n | 60
CCOC(=O)c1[nH]c(C)c(C(=O)Nc2ccc(C)cc2C)c1C | n | n | 16.5 | n | n
Cc1ccc(Cl)cc1N1CCN(C(=S)NCCc2ccccc2)CC1 | n | n | n | n | n
COc1ccccc1-n1c(-c2ccccc2)c[nH]c1=S | n | n | n | n | n
SMILES | b-catenin transl | HSV replic up | MT stabilize HCS | Dynein transport | Lmaj promast
C=CCNC(=O)/C(C#N)=C/c1c(C)nn(-c2ccccc2)c1Cl | x | n | n | n | 99
CCn1nnnc1SCC(=O)Nc1ccc(OC)cc1 | n | n | n | n | n
COc1ccccc1C1(CC(=O)Nc2nccs2)CCOC(C(C)C)C1 (stereo not given) | n | n | n | n | 85
Cc1ccc(C(=O)N2CCC3(CC2)Oc2ccc(Cl)cc2C(=O)C32CC(c3cccnc3)=NO2)s1 (stereo not given) | n | n | x | n | x
Cc1ccc(C(=O)c2cc([N+](=O)[O-])ccc2N2CCCCC2)cc1C | 78 | n | n | n | n
COc1ccc(C2=NOC(Cn3c(Cc4ccc(Cl)cc4)nc4c3c(=O)n(C)c(=O)n4C)C2)cc1 (stereo not given) | n | n | n | n | 63.9
CC(C)(C)c1cnnn1-c1cccc([N+](=O)[O-])c1 | n | n | n | n | n
CCOC(=O)CSC1=C(C#N)C(c2ccc(C)s2)CC(=O)N1 (stereo not given) | n | n | 30.8 | n | n
CN(C)c1ccc(C=Nc2ccc(N(C)C)cc2)cc1 | n | n | n | n | 71
Cc1ccc2cc(CN(CCN3CCCC3)C(=O)Nc3ccc(F)cc3)c(=O)[nH]c2c1C | n | n | n | n | 72.8
COc1ccc(Cn2nnnc2C(c2cc3cccc(C)c3[nH]c2=O)N2CCOCC2)cc1 (stereo not given) | n | n | n | n | n
CCOC(=O)c1ccccc1NC1c2ccccc2C(=O)N1c1ccc(C)cn1 (stereo not given) | n | n | n | n | n
